# Variants at the floor of the assay were thinned out.
# B1: tRNA (parent)
# chain: GUUCCGUUGGCGUAAUGGUAACGCGUCUCCCUCCUAAGGAGAAGACUGCGGGUUCGAGUCCCGUACGGAACG
# Variants of: B1
# Experiment: yeast fitness relative to wild type (ratio to wild type); higher = fitter; tRNA-Arg(CCU), competitive growth, 37 C, YPD
# Procedure, shortened: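 Variants of the tRNA-Arg(CCU) gene were chemically synthesised with a 3% per-site mutation rate across 69 sites and placed at the native genomic locus in Saccharomyces cerevisiae. Six parallel replicates of the pooled strains were competed in YPD at 37°C for 24 hours, and gene amplicons from the start and end populations were read by 100-nucleotide paired-end sequencing. Darwinian fitness relative to wild type was derived from changes in genotype frequencies. Genotypes required ≥ 100 starting reads, and estimates < 0.5 were set to 0.5.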
row,Variant,yeast fitness
1,C4U U19A C27G A43U C46A C49U,≤ 0.5
2,C4U G23A U28C G56C,≤ 0.5
3,C4U U7A U13A U32C G44C,0.718
4,C4U C27U A57C C61U,≤ 0.5
5,C4U U47A G67A,0.607
6,C4U C55U A65G,0.554
7,C4U G12A C60A,≤ 0.5
8,C5A A14U,0.654
9,C5A A14G,0.912
10,C4U C33A U54C,≤ 0.5
11,C4U C60G G63C,≤ 0.5
12,C4U U8A U16C A20U C29U A45C,≤ 0.5
13,C4U C27G C33U A57G,≤ 0.5
14,C4U U7C C29G C49A,≤ 0.5
15,C4U G6C C33A A40C G41A U59A U64A C66G,≤ 0.5
16,C4U U47A G51C A70U,≤ 0.5
17,C4U U13C A14G,0.587
18,C4U G10C G23A U26C U32C A43G U53A,≤ 0.5
19,C4U G9A G39A G44C,≤ 0.5
20,C4U C33A A42G,≤ 0.5
21,C4U C27U C31G C55U,≤ 0.5
22,C4U C24G A37G,0.567
23,C4U U35G A45U,0.583
24,C4U G18A C22U A40C,≤ 0.5

row,Variant,yeast fitness
1,C4U U28C A36C G51A C66A,≤ 0.5
2,C4U C31U C61G,0.58
3,C4U G52C,0.726
4,C4U G12A A20G C22U G68C,≤ 0.5
5,C4U G41C,0.819
6,C4U C24U C55U,≤ 0.5
7,C4U G6C U7A,≤ 0.5
8,C4U G23C,0.716
9,C4U U26A G52C,0.569
10,C4U C30A G68A,0.786
11,C4U C34A A43U U47C C62G C66A,≤ 0.5
12,C4U G12C C29U C31U U54G A65U G67A,≤ 0.5
13,C4U G12C U28G C62G,≤ 0.5
14,C4U U8C A36G G44C,0.676
15,C4U G6A A36C,≤ 0.5
16,C5A A14G C22G C60U C61U,≤ 0.5
17,C5A A14G A20G C30A A40U G41C C61G G63C,≤ 0.5
18,C4U G9C G18A U26G A45C,≤ 0.5
19,C5A A14G C24G C31U A43G,≤ 0.5
20,C4U G25A C66U,0.75
21,C4U G58C A69C,0.765
22,C4U G9A C22A U26A G52C G67A,≤ 0.5
23,C5A A14C A43C,≤ 0.5
24,C4U G12A A20G C22U A57G,≤ 0.5

row,Variant,yeast fitness
1,C4U U16A U26C C27A U47C,≤ 0.5
2,C4U G44A C61G,≤ 0.5
3,C4U C61U A70G,0.777
4,C4U C30A G50C G56A C62U G67U,≤ 0.5
5,C4U G38C C61U C66U,≤ 0.5
6,C4U C46A G67C,≤ 0.5
7,C4U C33G,0.722
8,C4U C33U,0.789
9,C4U C29A G52C U54C C55A U59G,≤ 0.5
10,C4U C27G A65U,≤ 0.5
11,C4U U19A A42C,0.825
12,C4U C31U C55G U59A,0.546
13,C4U G51C U59G U64C,≤ 0.5
14,C4U U13A C46U U53A,0.633
15,C4U U8A A36C C61U,≤ 0.5
16,C4U C66U,0.978
17,C4U U7A C49U,0.58
18,C4U C24U A36C,≤ 0.5
19,C4U G38C G50A A70G,≤ 0.5
20,C4U U8C A37U A45U C49U A65G,≤ 0.5
21,C4U U13C G25A C60A C62U,≤ 0.5
22,C4U G17A C22U G68C,≤ 0.5
23,C4U C29A G52C C55A U59G,0.554
24,C4U U7A A36U A70G,≤ 0.5

row,Variant,yeast fitness
1,C4U C24G C49U C60U C61A,0.58
2,C4U G44A G58A,0.974
3,C4U G9A C22G A42U,0.546
4,C4U G12A U28A A42C,0.515
5,C4U C31U C60A,≤ 0.5
6,C4U U32A G41C A43C,≤ 0.5
7,C4U G18C G50A,≤ 0.5
8,C4U C29A C31G A42C A45U A69U,≤ 0.5
9,C4U C33A A40U G68A,≤ 0.5
10,C4U U59A,0.999
11,C4U U59G,0.909
12,C4U G44C G67A,0.768
13,C4U U13C U26A G63C,≤ 0.5
14,C4U G12A C27G C34A C49A G68U,≤ 0.5
15,C4U C55A A65U,≤ 0.5
16,C4U U7A A36G,≤ 0.5
17,C4U U7A A36U,0.567
18,C4U C60U C62A,≤ 0.5
19,C4U G48C C66U,0.729
20,C4U U7A C22U U54C C66U G68C A69U,≤ 0.5
21,C4U G10C A21G C30A G38C C46U A70C,≤ 0.5
22,C4U C24G C34A A45C G56A C61A A65C A69C A70G,0.597
23,C4U U35C A70U,0.711
24,C4U C24U C27G,≤ 0.5

row,Variant,yeast fitness
1,C4U U13A,1.1
2,C4U U13C,0.884
3,C4U U28C A36C,≤ 0.5
4,C4U U13A G23A A36U G39C C62A U64A,0.537
5,C5A A14G C24A U32C,≤ 0.5
6,C4U C27G A45C,0.564
7,C4U C29G C30U,≤ 0.5
8,C4U C34A G44C,0.636
9,C4U U47A U54C C61A,≤ 0.5
10,C4U G18A A21C G48C,≤ 0.5
11,C4U G10C A36U,0.659
12,C4U U13A A14U C29U A37G A57C,≤ 0.5
13,C4U G10A C22G,0.642
14,C4U U35A A43U C62U G67C G68A,≤ 0.5
15,C4U G41C G48A C61A,≤ 0.5
16,C4U G41C C61A,≤ 0.5
17,C4U G25C,0.999
18,C4U G39C U59G C62A,≤ 0.5
19,C4U U19C,0.927
20,C4U U19A,1.04
21,C4U G44U,0.757
22,C4U G9C A20G A45G C61A G67A,≤ 0.5
23,C4U U7A A36U A65G,0.535
24,C4U G9A C22G A42U G68C,≤ 0.5

row,Variant,yeast fitness
1,C4U C34G G52U,0.62
2,C4U C27A C31U C60G,≤ 0.5
3,C4U C24G U26A U28G,0.539
4,C4U G44C A57U,0.595
5,C4U G18A A21C A36U,≤ 0.5
6,C4U U7A G68A,≤ 0.5
7,C5A A14G A37G C49G C55U G56C G68A,≤ 0.5
8,C4U U8G A15U,≤ 0.5
9,C4U C30A A37U G44C U53A,≤ 0.5
10,C4U C31G A40G A45C U53A A70U,≤ 0.5
11,C4U C27U U64C,0.757
12,C4U G12A A45C C49U,≤ 0.5
13,C4U U35G A65G,0.607
14,C4U C29U C31U,0.538
15,C4U G23C A36C C55G A57U G67A,≤ 0.5
16,C4U C55U,0.694
17,C4U G48C A70U,0.542
18,C4U U16C U32A G58A C60U,≤ 0.5
19,C4U U16A A20G C66U,≤ 0.5
20,C5A A15G C31U,0.657
21,C4U U7C A57U C61U,≤ 0.5
22,C5A A14C U26A C34U C55G,≤ 0.5
23,C4U U7A C30G C34G A40C A65U,≤ 0.5
24,C4U U8A U32G U35A C62U,0.707

row,Variant,yeast fitness
1,C4U G6A A15U A20C G25C U35A A45U,≤ 0.5
2,C4U C46G C61G A65C,0.588
3,C4U U32G A57G,≤ 0.5
4,C4U U8A A20G C24A,≤ 0.5
5,C4U U8A U13C C46A C61U,≤ 0.5
6,C4U G17C G18C C22A C60A C66U,≤ 0.5
7,C4U U16G A43U,1.13
8,C4U C27G A65U A70G,≤ 0.5
9,C4U G12A A40U A65C,≤ 0.5
10,C4U U28C C29U G63C A65U,≤ 0.5
11,C4U G25C C34U A65U,≤ 0.5
12,C4U C49A C66U,0.612
13,C4U C61U,0.977
14,C4U G6C A21C C30G C46G,0.524
15,C4U G9A C34U A36G C55G A57U G67A,≤ 0.5
16,C4U U32A U35C,0.511
17,C4U G12A A42U,≤ 0.5
18,C4U U16A A37U A65U,≤ 0.5
19,C4U U8A C22U,≤ 0.5
20,C4U C34A C46U U47A,≤ 0.5
21,C4U G44C A69U A70G,≤ 0.5
22,C4U G23C U47C C49A G68C,≤ 0.5
23,C4U U7G C11G C46G,≤ 0.5

# From the RNAGym collection of RNA variant scans (doi:10.1126/science.aae0568)
